ChEMBL document CHEMBL4359899, “Synthesis, evaluation and structural investigations of potent purple acid phosphatase inhibitors as drug leads for osteoporosis” (Eur J Med Chem, 2019)

Legend:
[1] = molecular target: T1, Fe(3+)-Zn(2+) purple acid phosphatase (Phaseolus vulgaris) (UniProt P80366); assay: Competitive inhibition of red kidney bean PAP using varying levels of pNPP as substrate measured at pH 6.2 by UV-vis spectrophotometric analysis
T1 sequence (whole entry): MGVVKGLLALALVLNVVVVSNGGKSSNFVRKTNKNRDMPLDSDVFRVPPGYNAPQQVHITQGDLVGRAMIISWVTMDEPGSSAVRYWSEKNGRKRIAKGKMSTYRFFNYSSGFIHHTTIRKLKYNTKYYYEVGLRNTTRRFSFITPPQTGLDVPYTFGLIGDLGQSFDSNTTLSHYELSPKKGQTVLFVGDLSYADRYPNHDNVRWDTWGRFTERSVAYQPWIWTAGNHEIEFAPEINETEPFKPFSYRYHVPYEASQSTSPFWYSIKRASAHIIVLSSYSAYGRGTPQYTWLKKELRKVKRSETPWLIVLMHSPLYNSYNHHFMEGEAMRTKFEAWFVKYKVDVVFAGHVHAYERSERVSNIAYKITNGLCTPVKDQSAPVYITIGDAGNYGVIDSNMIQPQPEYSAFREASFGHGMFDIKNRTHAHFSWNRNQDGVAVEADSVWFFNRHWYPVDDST
Procedure, shortened: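 Red kidney bean PAP (rkbPAP), purified, at 8.4 nM. p-NPP 1–15 mM in 0.1 M MES pH 6.2 with 25% DMSO, 25 °C. p-Nitrophenol formation followed at 405 nm (Δε 1834.4 mol−1 L cm−1). Inhibitor concentration varied; competitive constant Kic from non-linear regression using a general inhibition equation.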

Sus scrofa = species on record: Sus scrofa; assay: Competitive inhibition of pig PAP using varying levels of pNPP as substrate measured at pH 4.9 by UV-vis spectrophotometric analysis
Procedure, shortened: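 Purified pig PAP, first reduced to the FeIII-FeII form (0.77 mM β-mercaptoethanol, 10 min, 37 °C), at 8.4 nM. p-NPP 1–15 mM in 0.1 M acetate pH 4.9 with 25% DMSO, 25 °C. p-Nitrophenol formation read at 405 nm (Δε 342.9 mol−1 L cm−1). Inhibitor concentration varied; Kic fitted by non-linear regression to a general inhibition equation.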

[2] = Solubility of the compound in 25% DMSO; type: physicochemical
[3] = Inhibition of human PAP assessed as dephosphorylation of 4-methylumbelliferyl phosphate to 4-methylumbelliferone using 4-methylumbelliferyl phosphate as substrate measured for 15 mins by micro-fluorescence detector method

Row | Kic [1] | Kic (Sus scrofa) | solubility [2] | SMILES | IC50 [3]
1 | 0.5 µM | 0.2 µM | Soluble | CCCCCCCCCCCCCCCCCCOC(c1cccc2ccccc12)P(=O)(O)O (racemic) | –
2 | 4.5 µM | 0.7 µM | Soluble | CCCCCCCCCCCCOC(c1cccc2ccccc12)P(=O)(O)O (racemic) | –
3 | 0.8 µM | 4.4 µM | Soluble | CCCCCCCCCCCCCCCCCCCCOC(c1cccc2ccccc12)P(=O)(O)O (racemic) | –
4 | 0.4 µM | 0.6 µM | Soluble | CCCCCCCCCCCCCCCCOC(c1cccc2ccccc12)P(=O)(O)O (racemic) | –
5 | 0.2 µM | 1.1 µM | Soluble | CCCCCCCCCCCCCCOC(c1cccc2ccccc12)P(=O)(O)O (racemic) | –
6 | – | – | – | O=C(c1ccccc1)C(C(=O)c1ccccc1)(c1cccc2ccccc12)P(=O)(O)O | 1400 nM
7 | 14 µM | 62 µM | Soluble | CCCCCCCCCCCCCCCCCCCCCCOC(c1cccc2ccccc12)P(=O)(O)O (racemic) | –
